# CHRM5 PAM: CHRM5 positive allosteric modulation; P08912; AID 624038; activation, % at 3 µM; CHO-K1 hM5, Fluo-8 calcium, ACh EC20 PAM; 0% = ACh EC20, 100% = ACh EC100; 360,000 compounds, 0.3% hits;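 active = activation above the run cutoff, the mean activation of all test compounds plus 3 SD, cut at about 18% in these data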
#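 Assay system: CHO-K1 hM5 cells. Also added: acetylcholine at EC20 concentration, added after compound. Dosing: 3 µM, single dose. Times: compound preincubation 140 s before EC20 acetylcholine addition. Signal: Fluo-8 calcium fluorescence. Measure: % activation relative to EC20 and EC100 ACh responses. Repeats: singlicate, one well per test compound.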
# CHRM5 antagonist: blocks acetylcholine activation of human M5 receptor. P08912. CHO-hM5 cells, Fluo-8 calcium fluorescence, ACh EC80. inhibition, % at 3 µM. 360,000 compounds, 0.59% hits. AID 624040;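 active = inhibition above a per-plate cutoff, the mean of that plate's test compounds plus 3 SD, cut at about 27% in these data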;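 also: 0% = acetylcholine EC80 with DMSO and 100% = DMSO without agonist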
# CHRM1 PAM: human CHRM1 positive allosteric modulation | P11229 | CHO-K1 hM1, Fluo-8 calcium fluorescence, ACh EC20; 0% = ACh EC20, 100% = maximal ACh | activation, % at 3 µM | 360,000 compounds, 0.088% hits; in the data active = activation above about 19%, passing the limit was not always enough
# Target sequence (P11229 whole entry, looked up): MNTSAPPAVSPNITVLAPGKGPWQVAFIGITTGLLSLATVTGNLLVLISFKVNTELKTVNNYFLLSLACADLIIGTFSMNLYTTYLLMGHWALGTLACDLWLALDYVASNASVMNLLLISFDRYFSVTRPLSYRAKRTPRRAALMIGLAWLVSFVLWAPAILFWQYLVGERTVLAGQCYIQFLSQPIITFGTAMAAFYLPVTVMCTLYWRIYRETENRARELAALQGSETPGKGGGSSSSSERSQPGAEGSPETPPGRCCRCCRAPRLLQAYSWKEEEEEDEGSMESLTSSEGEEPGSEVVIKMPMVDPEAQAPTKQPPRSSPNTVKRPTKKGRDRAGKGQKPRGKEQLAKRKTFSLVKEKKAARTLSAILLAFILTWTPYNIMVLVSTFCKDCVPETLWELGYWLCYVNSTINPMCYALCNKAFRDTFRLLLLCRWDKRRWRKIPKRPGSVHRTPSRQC
# CHRM1 antagonist: human CHRM1 antagonism; CHO-K1 hM1, Fluo-8 calcium fluorescence, ACh EC80 antagonist; AID 588852; 360,000 compounds, 1.3% hits; P11229; inhibition, % at 3 µM;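 active = percent inhibition above its own plate's cutoff, namely the mean of that plate's compound wells plus 3 SD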;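 also: peak over basal fluorescence ratio during 140 s after agonist addition; 0% = ACh EC80 plus DMSO and 100% = DMSO alone without agonist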
# CHRM5 agonist: CHRM5 agonism in calcium assay; P08912; CHO-K1 hM5 cells, Fluo-8 calcium fluorescence; 0% DMSO wells, 100% maximal acetylcholine response; activation, % at 3 µM; 360,000 compounds, 0.19% hits;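 active = activation above the run's mean over test compounds plus 3 SD, cut at about 23% in these data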;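 also: signal is peak over basal fluorescence ratio across the kinetic read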
# CHRM1 agonist: agonists of human M1 muscarinic receptor; AID 588814; activation, % at 3 µM; 360,000 compounds, 0.33% hits; CHO-K1 hM1, Fluo-8 calcium fluorescence, agonist mode; 0% DMSO, 100% acetylcholine EC100; P11229;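 active = activation above the run's mean compound activation plus 3 SD, cut at about 16% in these data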;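 also: peak over basal fluorescence ratio within a 140 s kinetic read after compound addition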
# The depositor's hits bear a star; . = no result given. A selection: hits, their analogues and other compounds. The true share with any hit is near 2%.
SMILES,CHRM5 PAM,CHRM5 antagonist,CHRM1 PAM,CHRM1 antagonist,CHRM5 agonist,CHRM1 agonist
O=C1Nc2ccccc2/C1=C/C(=O)c1cccs1,18.6*,16.4,17.0,-17.4,8.2,-0.2
CCC(C(=O)Nc1ccc(C(=O)N2CCCC2)cc1)c1ccccc1 (stereo not given),-15.7,16.7,-7.6,13.2,22.7,17.9*
COc1ccccc1N(C)S(=O)(=O)c1ccc(C(=O)Nc2ccc(C(N)=O)cc2)cc1,-22.1,9.5,2.4,-0.7,2.4,-1.5
Fc1ccc(N2CCN(C3=Nc4cccc5cccc3c45)CC2)cc1,-8.4,2.4,-34.2,87.9*,-7.0,-13.7
Cc1cccc(OCC(=O)N(Cc2ccco2)c2c(N)n(Cc3ccccc3)c(=O)[nH]c2=O)c1,3.1,-3.4,10.8,-8.0,2.5,-4.3
CC1(Cc2ccc3c(c2)OCO3)C(=O)Nc2c(Cl)ccc(Cl)c21 (stereo not given),-6.9,1.4,-1.2,3.9,-3.4,-4.8
COc1ccccc1CCNC(=O)C(=O)NCC1OCCN1S(=O)(=O)c1cc(F)ccc1F (stereo not given),3.1,-4.6,6.3,-11.1,2.5,-1.5
O=C(NN=Cc1ccc2c(c1)CCN2)c1cccs1,-3.9,2.3,7.0,-20.3,-1.1,0.3
CC(C(=O)Nc1nc(-c2ccc(F)c(F)c2)cs1)N1C(=O)C2CC=CCC2C1=O (stereo not given),-35.9,23.4,-17.3,30.7*,0.2,-1.1
Cc1noc(C)c1CSc1ccccc1C(=O)Nc1nccs1,29.9*,-8.2,-0.8,-0.7,-5.2,-1.6
COc1ccc(CN2CCCC(CO)(Cc3ccc(F)cc3F)C2)cc1 (stereo not given),10.3,-3.1,-12.5,16.2,-9.7,-8.5
Nc1nc2ccccc2cc1C(=O)NCCCCc1ccccc1,-23.4,27.7*,.,.,8.3,.
O=C(Nc1ccc(Cl)cc1)C1Cc2c(-c3ccccc3Oc3ccccc3)ccnc2O1 (stereo not given),-4.6,2.0,-4.2,2.5,0.7,-0.1
COC(=O)c1ccc(COc2ccc(/C=N/N3CCN(C)CC3)cc2)cc1,-20.0,17.0,-30.8,30.5,-4.5,-9.9
CC(C)Oc1cccc(C(=O)C2CCCN(C(=O)CCn3cnnn3)C2)c1 (stereo not given),5.8,2.3,7.8,-12.0,1.1,-6.9
CCOC(=O)c1cnc2ccccc2c1NCc1ccco1,-28.3,14.6,-26.5,91.8*,-17.6,-7.6
CCn1c(SCCN2CCCCC2)nnc1-c1ccc(S(=O)(=O)N2CCOCC2)cc1,-1.6,12.0,-19.9,93.0*,-16.5,-4.0
CN1CCC(OC(c2ccccc2)c2ccc(Cl)cc2)C1 (stereo not given),-41.1,88.7*,-30.7,99.5*,-9.6,-1.1
CC(=O)Nc1ccc(S(=O)(=O)N2CCC(NC(=O)C(Cc3cccn3C)NC(C)=O)CC2)cc1 (stereo not given),27.7*,3.3,5.6,-1.9,-0.1,-3.4
CCCNC(=O)C1(C)CCCN(Cc2ccsc2)C1 (stereo not given),-1.4,1.0,4.6,-9.0,-1.1,-4.6
COc1ccccc1NC(=O)c1cc2c(=O)n(C)c3ccccc3c2n1C,-17.4,14.9,-18.9,92.7*,-3.1,-5.6
Cn1cc([C@]2(O)C(=O)N(c3ccccc3)c3ccccc32)c2ccccc21,5.3,-4.0,.,.,2.5,.
O=C(NC1CCCC1)C1c2ccccc2OCC(=O)N1Cc1ccco1 (stereo not given),2.3,-2.3,.,.,0.4,.
Brc1ccc(CNc2ccc3ncccc3c2)cc1,-24.0,31.7*,-15.9,35.9*,-13.5,-1.5
COc1ccc(OC)c(CNS(=O)(=O)c2cc(-c3cc(C)no3)ccc2OC)c1,-4.5,5.8,-0.2,-0.7,-1.9,-3.1
SMILES,CHRM5 PAM,CHRM5 antagonist,CHRM1 PAM,CHRM1 antagonist,CHRM5 agonist,CHRM1 agonist
COC(=O)c1ccc(CNc2ccc(C(C)=O)cc2)cc1,-8.8,1.4,0.2,-2.4,4.2,-4.1
O=C(COC(=O)c1ccccc1SCC(=O)N1CCCC1)Nc1ccc(OC(F)F)cc1,0.6,-2.5,3.3,-7.4,-1.9,-3.8
CCC(=O)Nc1ccc2c(c1)OC[C@@H](C)N(C(=O)c1ccccn1)C[C@@H](C)[C@@H](OC)CN(C)C2=O,2.4,-7.1,.,.,2.4,.
CCOC(=O)CCCCCC(=O)Nc1ccc2c(c1)C(=O)N([C@H](C)CO)C[C@@H](C)[C@@H](CN(C)C(=O)CCC(F)(F)F)OCCCC[C@H](C)O2,-3.1,3.2,13.6,-24.6,2.0,-3.4
CN(Cc1ccc(Cl)cc1Cl)C(=O)C1CSC2(C)CCC(=O)N12 (stereo not given),-5.8,4.8,8.1,-12.2,1.3,-2.0
CCc1ccc(C(=O)NNC(=O)C2CC(=O)N(Cc3ccccc3)C2)cc1 (stereo not given),1.1,0.8,15.5,-14.1,-0.8,-0.7
CN(C)C1=NC[C@H](Cc2ccccc2)N1CCCC1CCCCC1,-12.4,9.8,-21.9,30.9*,-6.8,-1.9
O=C(NC1CC1)c1cccc2c1C(=O)c1ccc(N3CCC(N4CCCCC4)CC3)cc1S2(=O)=O,3.5,2.2,-10.9,12.2,1.1,-6.7
C1=CN2CCC1C(c1ccccc1)C2 (stereo not given),-14.7,73.9*,-13.6,73.1*,3.4,49.5*
COCCN(CCOC)CC(O)COC(c1ccccc1)c1ccccc1 (stereo not given),0.3,2.5,-2.5,-11.6,-8.9,-15.8
O=C(NCCCN1CCOCC1)C(=O)NCC1OCCN1S(=O)(=O)c1ccc(F)cc1 (stereo not given),3.6,-6.0,8.3,-5.6,-2.0,-3.1
CCOC(=O)N1CCN(CC(O)COc2ccccc2C(C)C)CC1 (stereo not given),-4.0,0.0,-4.8,-2.3,-12.6,20.0*
Cc1cc(NC(=O)CSc2nnc(-c3ccc([N+](=O)[O-])cc3)o2)no1,-4.4,6.7,2.9,-2.4,-1.9,-1.8
C=CCOc1ccc(Cl)cc1-c1noc(-c2csc([C@H]3C[C@H](O)[C@@H](CO)O3)n2)n1,-2.4,2.5,-3.6,5.0,3.1,2.7
NCCCCCc1nnc(SCc2ccc(Cl)c(Cl)c2)o1,-19.1,35.9*,-27.2,47.8*,-6.6,-6.5
Cn1c(=O)c2c(-c3ccccc3)n(-c3ccccc3Br)cc2n(C)c1=O,-8.0,13.3,-17.0,19.8,-2.2,-5.4
COc1cccc(-c2oc3c(c2C(=O)OCCN(C)C)C(O)CCC3)c1 (stereo not given),8.4,-17.7,.,.,1.1,.
Cc1ccc2c(C)c(C(=O)N(Cc3cccs3)C3CCS(=O)(=O)C3)oc2c1 (stereo not given),8.1,2.0,23.7*,2.0,-7.3,15.8

# Screens as filed in PubChem BioAssay.
